# Active and inactive are the calls of the source. The calls are words filed in the database; no cut-off is given here.
# Columns and labels:
# [1] = target: T1, 5-hydroxytryptamine receptor 6 (Homo sapiens, UniProt P50406); assay: Inhibition of ligand binding to human 5-HT6R at 10 uM relative to control
# [2] = target: T1, 5-hydroxytryptamine receptor 6; assay: Antagonist activity at human 5-HT6R expressed in human HeLa cells assessed as inhibition of 5-HT-induced cAMP levels pre-treated for 10 mins before 30 mins stimulation with 5-HT by D2-dye based HTRF assay; format: functional, cell-based
# Summary of the method: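 HeLa cells stably expressing human 5-HT6 receptor, kept at 37°C in 5% CO2/95% air, suspended in PBS with 2 mM IBMX. Compound pretreatment 10 min, then 100 nM 5-HT stimulation 30 min. d2-labelled cAMP and cryptate-labelled anti-cAMP antibody added, 1 h at room temperature. Fluorescence read at 314 nm excitation, 668 and 620 nm emission.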
# [3] = system: Rattus norvegicus; assay: Antineuropathic pain activity in rat spinal nerve ligation model assessed as effect on mechanical allodynia by measuring frequency of paw withdrawal at 100 mg/kg, po measured up to 3 hrs; format: functional, organism-based
# Summary of the method: (§1)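 Rats with spinal nerve ligation neuropathic injury, dosed orally at 100 mg/kg (n = 3–6 per group). Allodynia tested before injury, before dosing (post-injury day 14), and 1, 3 and 5 h after dosing. Values compared with pre-administration values by paired t-test, P < 0.05.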
# [4] = system: Rattus norvegicus; assay: Poteny index, ratio of gabapentin to test compound antineuropathic pain activity in rat spinal nerve ligation model assessed as effect on mechanical allodynia by measuring frequency of paw withdrawal at 100 mg/kg, po; format: functional
# [5] = target: Voltage-gated inwardly rectifying potassium channel KCNH2 (Homo sapiens, UniProt Q12809); assay: Inhibition of human ERG expressed in CHOK1 cells by patch clamp method
# Voltage-gated inwardly rectifying potassium channel KCNH2, sequence (Q12809 whole entry): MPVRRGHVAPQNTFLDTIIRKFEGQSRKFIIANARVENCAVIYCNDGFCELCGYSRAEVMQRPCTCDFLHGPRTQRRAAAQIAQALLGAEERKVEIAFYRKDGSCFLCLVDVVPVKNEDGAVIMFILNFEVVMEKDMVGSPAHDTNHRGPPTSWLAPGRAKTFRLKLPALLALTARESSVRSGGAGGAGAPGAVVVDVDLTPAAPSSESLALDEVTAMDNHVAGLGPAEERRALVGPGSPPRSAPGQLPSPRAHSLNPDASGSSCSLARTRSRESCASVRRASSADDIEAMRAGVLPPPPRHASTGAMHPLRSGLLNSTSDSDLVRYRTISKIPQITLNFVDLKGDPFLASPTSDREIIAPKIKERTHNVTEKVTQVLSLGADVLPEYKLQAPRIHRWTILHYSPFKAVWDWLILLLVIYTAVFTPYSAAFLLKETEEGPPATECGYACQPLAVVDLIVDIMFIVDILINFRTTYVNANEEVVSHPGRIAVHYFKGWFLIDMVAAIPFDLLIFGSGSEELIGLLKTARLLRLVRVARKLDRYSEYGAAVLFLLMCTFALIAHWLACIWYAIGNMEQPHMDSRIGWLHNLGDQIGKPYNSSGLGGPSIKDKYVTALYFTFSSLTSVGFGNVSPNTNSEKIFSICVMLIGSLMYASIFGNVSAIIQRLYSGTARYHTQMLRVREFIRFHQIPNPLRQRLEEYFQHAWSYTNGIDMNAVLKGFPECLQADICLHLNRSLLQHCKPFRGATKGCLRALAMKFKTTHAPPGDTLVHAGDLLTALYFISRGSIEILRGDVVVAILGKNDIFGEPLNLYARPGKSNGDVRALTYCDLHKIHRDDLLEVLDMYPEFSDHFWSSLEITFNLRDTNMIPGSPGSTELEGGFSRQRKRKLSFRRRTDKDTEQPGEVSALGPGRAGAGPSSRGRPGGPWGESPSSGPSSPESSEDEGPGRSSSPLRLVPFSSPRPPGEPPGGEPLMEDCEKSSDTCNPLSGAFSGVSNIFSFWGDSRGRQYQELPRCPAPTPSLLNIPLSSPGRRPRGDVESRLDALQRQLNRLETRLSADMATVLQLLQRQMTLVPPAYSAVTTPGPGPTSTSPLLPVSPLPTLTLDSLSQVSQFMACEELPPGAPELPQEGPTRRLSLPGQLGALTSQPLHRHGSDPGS
# [6] = target: CYP2C9 (Homo sapiens, UniProt P08684); assay: Inhibition of recombinant human CYP2C9 expressed in baculosomes assessed as remaining activity at 10 uM preincubated for 10 mins followed by Vivid CYP450 substrate addition in presence of NADP+ by fluorescence assay relative to miconazole; format: ADME; conditions: probe Vivid CYP450 substrate, read-out: Activity
# CYP2C9, sequence (P08684 whole entry): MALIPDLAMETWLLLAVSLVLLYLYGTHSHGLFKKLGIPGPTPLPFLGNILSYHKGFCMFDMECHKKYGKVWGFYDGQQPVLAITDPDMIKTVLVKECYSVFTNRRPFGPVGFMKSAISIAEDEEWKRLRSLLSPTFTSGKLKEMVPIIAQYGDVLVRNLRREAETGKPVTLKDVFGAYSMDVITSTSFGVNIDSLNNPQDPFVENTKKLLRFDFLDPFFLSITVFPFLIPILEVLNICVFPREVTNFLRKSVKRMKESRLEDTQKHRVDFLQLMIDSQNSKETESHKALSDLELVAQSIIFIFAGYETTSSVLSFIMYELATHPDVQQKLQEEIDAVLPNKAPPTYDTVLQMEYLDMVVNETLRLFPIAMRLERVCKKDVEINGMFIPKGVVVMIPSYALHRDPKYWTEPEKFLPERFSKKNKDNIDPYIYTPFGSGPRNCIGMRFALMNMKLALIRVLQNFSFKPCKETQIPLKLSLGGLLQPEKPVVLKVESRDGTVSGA
# Summary of the method: (§2)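 Remaining percent CYP activity measured at 10 µM test concentration. Values are means ± SD of triplicate experiments.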
# [7] = target: CYP3A4 (Homo sapiens, UniProt P08684); assay: Inhibition of recombinant human CYP3A4 expressed in baculosomes assessed as remaining activity at 10 uM preincubated for 10 mins followed by Vivid CYP450 substrate addition in presence of NADP+ by fluorescence assay relative to ketoconazole; format: ADME; conditions: probe Vivid CYP450 substrate, read-out: Activity; summary of the method: as §2
# CYP3A4, sequence (P08684 whole entry): as above
# [8] = system: Rattus norvegicus; assay: Antineuropathic pain activity in rat spinal nerve ligation model assessed as effect on cold allodynia by measuring paw withdrawal response at 100 mg/kg, po measured up to 5 hrs; format: functional, organism-based; summary of the method: as §1
# [9] = target: CYP2D6 (Homo sapiens, UniProt P10635); assay: Inhibition of recombinant human CYP2D6 expressed in baculosomes assessed as remaining activity at 10 uM preincubated for 10 mins followed by Vivid substrate addition in presence of NADP+ by fluorescence assay relative to […]; format: ADME; conditions: probe Vivid substrate, read-out: Activity; summary of the method: as §2
# CYP2D6, sequence (P10635 whole entry): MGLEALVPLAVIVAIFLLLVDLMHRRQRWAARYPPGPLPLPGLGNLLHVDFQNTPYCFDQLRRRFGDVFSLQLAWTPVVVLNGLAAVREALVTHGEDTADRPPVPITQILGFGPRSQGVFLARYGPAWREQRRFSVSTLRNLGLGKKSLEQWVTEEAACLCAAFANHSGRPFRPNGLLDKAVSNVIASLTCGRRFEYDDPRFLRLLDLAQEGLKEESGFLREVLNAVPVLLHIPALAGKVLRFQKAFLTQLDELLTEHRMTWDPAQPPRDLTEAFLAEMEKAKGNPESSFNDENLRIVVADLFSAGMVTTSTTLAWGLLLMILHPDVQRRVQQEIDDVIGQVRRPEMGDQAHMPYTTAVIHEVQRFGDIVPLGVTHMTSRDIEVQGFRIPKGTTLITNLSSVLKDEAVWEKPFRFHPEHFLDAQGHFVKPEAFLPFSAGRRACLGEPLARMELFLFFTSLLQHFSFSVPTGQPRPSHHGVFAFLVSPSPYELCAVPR
# T1 sequence (P50406 whole entry): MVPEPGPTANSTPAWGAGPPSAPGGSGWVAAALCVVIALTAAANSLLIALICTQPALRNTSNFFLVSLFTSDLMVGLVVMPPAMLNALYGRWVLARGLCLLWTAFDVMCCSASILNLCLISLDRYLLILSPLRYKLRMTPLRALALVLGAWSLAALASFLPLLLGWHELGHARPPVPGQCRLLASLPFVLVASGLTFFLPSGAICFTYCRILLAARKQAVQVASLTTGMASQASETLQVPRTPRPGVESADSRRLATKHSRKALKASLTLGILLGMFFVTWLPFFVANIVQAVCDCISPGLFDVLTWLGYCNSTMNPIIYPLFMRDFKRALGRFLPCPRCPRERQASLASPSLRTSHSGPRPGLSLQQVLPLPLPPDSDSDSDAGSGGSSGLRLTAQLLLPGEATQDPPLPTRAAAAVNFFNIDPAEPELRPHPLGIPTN
Structure (SMILES),inhibition [1],IC50 [2],other results
CC(C)Cc1cc(CNS(=O)(=O)c2cccc(Cl)c2)nn1-c1ccccc1,40.8%,10900 nM,
CC(C)Cc1cc(CNS(=O)(=O)c2cccc3cccnc23)nn1-c1ccc(F)cc1,93.4%,1780 nM,Activity [3]: Active; Ratio [4]: 60; IC50 [5]: 1600 nM; activity at 10 µM [6]: 3.87%; activity at 10 µM [7]: 34.5%; Activity [8]: inactive; activity at 10 µM [9]: 64.8%
CC(C)Cc1cc(CNS(=O)(=O)c2ccccc2)nn1-c1ccccc1,11.3%,,
CC(C)Cc1cc(CNS(=O)(=O)Cc2cccc3ccccc23)nn1-c1ccccc1,28.7%,,
CC(C)Cc1cc(CNS(=O)(=O)c2c(Cl)cccc2Cl)nn1-c1ccccc1,59.4%,5650 nM,
CC(C)Cc1cc(CNS(=O)(=O)c2ccc3ccccc3c2)nn1-c1ccccc1,67.8%,3300 nM,
CC(C)Cc1cc(CNS(=O)(=O)c2cccc3cccnc23)nn1-c1ccccc1,106%,1420 nM,Activity [3]: Active; activity at 10 µM [7]: 52.2%; Activity [8]: inactive; activity at 10 µM [9]: 119%
Cc1c(Cl)cccc1S(=O)(=O)NCc1cc(CC(C)C)n(-c2ccccc2)n1,72.3%,4010 nM,
CC(C)Cc1cc(CNS(=O)(=O)c2cccc(F)c2)nn1-c1ccccc1,19.5%,,
CC(C)Cc1cc(CNS(=O)(=O)c2cccc3ccccc23)nn1-c1ccccc1,77.7%,2430 nM,
O=C1c2[nH]nc(NS(=O)(=O)c3ccc4ccccc4c3)c2CCN1CC1CCNCC1,94.1%,310 nM,
CC(C)Cc1cc(CNS(=O)(=O)c2ccc(C(C)(C)C)cc2)nn1-c1ccccc1,51.1%,8780 nM,
NCC1(CC(=O)O)CCCCC1,,,Activity [3]: Active
CC(C)Cc1cc(CNS(=O)(=O)Cc2cccc3ccccc23)nn1-c1ccc(F)cc1,36.1%,,
